RAD52 inh: RAD52 (human) annealing inhibition. recombinant RAD52 DNA annealing, FRET fluorescence. inhibition, % at 18.7 µM. actives 0.46% (n = 360,000);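 active = every replicate showing at least 50% inhibition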
MLL AF4-AF9 inh: blocks AF4 peptide binding to human AF9. P42568. AlphaScreen, biotin-AF4 peptide binding to FLAG-AF9. inhibition, % at 10 µM. actives 0.47% (n = 350,000). AID 651704;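 active = every replicate reaching a set inhibition limit, whatever the replicate mean, cut at about 25% in these data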
N-glyco inh: blocks N-linked glycosylation in D54 reporter cells; D54 ERlucT glycosylation luciferase reporter, 24 h; percent of 100 nM tunicamycin response; reporter increase, % at 12.5 µM; actives 0.23% (n = 360,000); AID 588692;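 active = mean luciferase reporter signal, scaled so untreated is 0 and the glycosylation-blocking control 100, at or above a set limit in every replicate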;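 note: luciferase carries N-glycosylation sites so blocking glycosylation raises the light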
FN deposition inh: fibronectin deposition inhibition | actives 0.086% (n = 350,000) | inhibition, % at 12.6 µM | AH1F fibroblasts, Alexa488-fibronectin deposition fluorescence, overnight;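 active = mean inhibition across replicates of 30% or more, regardless of how many single replicates reach that level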
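Assay system: AH1F fibroblast monolayer, labelled fibronectin deposition. Amount: 10000 cells per well. Also added: labelled fibronectin 24 nM. Compound: single-point pinned compound. Incubation: cell attachment 1 h, compound and FN exposure overnight. Detection: fluorescence after three HBSS washes, excitation 485 nm, emission 525 nm. Read-out: inhibition of fibronectin deposition signal.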
RAD54 branch: RAD54 (human) branch migration inhibition; RAD54 Holliday junction branch migration, FAM/BHQ fluorescence; inhibition, % at 10.4 µM; actives 0.14% (n = 360,000); AID 602329;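 active = mean normalized replicate activity at least 40 and at least half of replicates scoring 40 or more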;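 note: inhibitors cause a drop in the FAM fluorescence signal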
Target sequence (Q92698 whole entry, looked up): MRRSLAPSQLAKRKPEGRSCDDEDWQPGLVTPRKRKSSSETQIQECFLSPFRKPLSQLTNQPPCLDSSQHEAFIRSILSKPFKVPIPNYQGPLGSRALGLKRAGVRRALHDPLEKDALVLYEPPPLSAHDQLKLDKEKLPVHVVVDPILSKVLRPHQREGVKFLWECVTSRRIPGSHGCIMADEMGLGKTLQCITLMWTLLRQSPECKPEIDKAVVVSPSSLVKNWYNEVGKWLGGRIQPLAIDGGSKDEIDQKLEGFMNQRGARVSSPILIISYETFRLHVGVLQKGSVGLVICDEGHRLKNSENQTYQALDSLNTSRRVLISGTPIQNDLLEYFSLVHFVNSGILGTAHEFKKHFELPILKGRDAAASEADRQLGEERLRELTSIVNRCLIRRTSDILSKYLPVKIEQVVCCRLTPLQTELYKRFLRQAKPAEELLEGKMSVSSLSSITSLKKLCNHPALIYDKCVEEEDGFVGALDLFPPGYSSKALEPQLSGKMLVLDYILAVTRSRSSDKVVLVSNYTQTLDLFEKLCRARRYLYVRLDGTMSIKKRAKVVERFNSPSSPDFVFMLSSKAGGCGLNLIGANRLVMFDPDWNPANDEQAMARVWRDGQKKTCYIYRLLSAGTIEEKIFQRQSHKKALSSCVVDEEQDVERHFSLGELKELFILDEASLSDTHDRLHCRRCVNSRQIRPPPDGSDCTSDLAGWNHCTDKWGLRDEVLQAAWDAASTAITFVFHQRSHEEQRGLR
AlphaScreen intf: AlphaScreen signal interference counter-screen hit. AC50, µM (doses to about 12 µM). actives 45% (n = 530). signal luminescence. AID 720494. shares compounds with MLL AF4-AF9 inh; cut-off not given, nearly all actives have AC50 up to about 14 µM
Large screens that a line does not name were inactive (follow-up assays come after a bar, where shown). An excerpt weighted towards active compounds, which were near 0.92% of everything screened.

COC(=O)c1ccc(Nc2cc(C)nc3ccccc23)cc1	none
O=c1c2ccccc2nc(/C=C/c2cccnc2)n1Cc1ccccc1	MLL AF4-AF9 inh 39 (no result: RAD54 branch) | AlphaScreen intf inactive
CO[C@@H]1CN(C)C(=O)c2ccc(NC(C)=O)cc2OC[C@@H](C)N(C(=O)C2CC2)C[C@@H]1C	none (no result: N-glyco inh)
C[C@H](CO)N1C[C@H](C)[C@@H](CN(C)Cc2ccc(Cl)c(Cl)c2)Oc2ccc(N(C)C)cc2C1=O	none (no result: N-glyco inh)
COc1ccccc1N1CCN(/N=C/C=C\c2ccco2)CC1	none (no result: RAD52 inh, MLL AF4-AF9 inh, FN deposition inh)
CC1NC(=O)NC1CCCCCC(=O)Nc1ccc(F)cc1 (centres undefined)	MLL AF4-AF9 inh 93 (no result: RAD54 branch) | AlphaScreen intf 0.68µM
COc1cccc(CNCCc2c[nH]c3ccccc23)c1OCc1ccccc1	MLL AF4-AF9 inh 27 (no result: RAD54 branch) | AlphaScreen intf inactive
COc1cc(O)c(C(CCN2CCCCC2)c2ccc(N(C)C)cc2)c(OC)c1 (centres undefined)	MLL AF4-AF9 inh 33 | AlphaScreen intf 12µM
CC1C/C(=C/c2cccs2)C(=O)/C(=C/c2cccs2)C1 (centres undefined)	MLL AF4-AF9 inh inconclusive (no result: RAD54 branch) | AlphaScreen intf inactive
O=C(N/N=C/c1cc(Cl)cc([N+](=O)[O-])c1O)c1cccc(S(=O)(=O)N2CCOCC2)c1	MLL AF4-AF9 inh 35.9 | AlphaScreen intf 11.9µM
CN(C)CC(=O)N[C@H]1CC[C@H](CC(=O)O)O[C@@H]1CO	none (no result: N-glyco inh, RAD54 branch)
CCN1/C(=C\c2ccc3cc(C)ccc3[n+]2CC)Sc2cc(C)c(C)cc21	none
CN1C(=O)c2cc(NC(=O)C3CCOCC3)ccc2OC[C@H]2O[C@H](CC(=O)O)CC[C@@H]21	none (no result: N-glyco inh)
Nc1ccc2[nH]ncc2c1	MLL AF4-AF9 inh 45 | AlphaScreen intf inactive
COc1cccc(N2C(C(C)=O)=NN(c3ccccc3)C2c2ccc(N3CCOCC3)cc2)c1 (centres undefined)	none (no result: RAD52 inh, MLL AF4-AF9 inh)
CN(C)CC(=O)N[C@@H]1CC[C@@H](CCn2cc(CN(C)C)nn2)O[C@@H]1CO	none (no result: N-glyco inh, FN deposition inh)
O=C(C[C@H]1CC[C@@H]2[C@H](COC[C@@H](O)CN2S(=O)(=O)c2ccc(F)cc2)O1)NCC1CCCCC1	RAD52 inh 88.7, MLL AF4-AF9 inh 34.1 (no result: N-glyco inh) | AlphaScreen intf inactive
CN(C(=O)c1ccc(NC(=O)Cc2ccc(NC(=O)C3CCN(C(=O)c4ccccc4)CC3)cc2)cc1)C1CC1	MLL AF4-AF9 inh 37.5 | AlphaScreen intf inactive
C[C@@H]1C=C(C(=O)N2CCCCCCC2)O[C@H](OCc2ccc(CO)cc2)C1	none (no result: N-glyco inh, FN deposition inh)
C[C@@H]1CN([C@H](C)CO)C(=O)Cc2cc(N(C)C)ccc2O[C@@H]1CN(C)Cc1ccc(Cl)c(Cl)c1	MLL AF4-AF9 inh 31 (no result: N-glyco inh, FN deposition inh) | AlphaScreen intf inactive
CC(=O)OCCNc1cc(N2CCN(C)CC2)c2noc3c2c1C(=O)c1ccccc1-3	MLL AF4-AF9 inh 86 | AlphaScreen intf 8.6µM
Cc1ccc(S(=O)(=O)N2C[C@@H](O)COC[C@H]3O[C@@H](CC(=O)N[C@H]4CCN(Cc5ccccc5)C4)CC[C@@H]32)cc1	none (no result: N-glyco inh)
C[C@H]1CCCCO[C@H](CN(C)Cc2ccc(Cl)c(Cl)c2)[C@@H](C)CN([C@@H](C)CO)C(=O)c2cc(N(C)C)ccc2O1	MLL AF4-AF9 inh 63 (no result: N-glyco inh, FN deposition inh) | AlphaScreen intf 13µM
CN(CCc1ccccc1)C(=O)c1ccc(NC(=O)Cc2ccc(NC(=O)C3CCN(C(=O)C4CCCCC4)CC3)cc2)cc1	MLL AF4-AF9 inh 26.6 | AlphaScreen intf inactive
Cc1ccccc1-c1cc2nc(NCCCN(C)C)n(C)c(=O)c2s1	MLL AF4-AF9 inh inconclusive
Cc1ccc(S(=O)(=O)N(C)C[C@@H]2Oc3ccc(NC(=O)Cc4cn(C)c5ccccc45)cc3CC(=O)N([C@@H](C)CO)C[C@H]2C)cc1	none (no result: N-glyco inh, FN deposition inh)
CC(=O)c1cccc(-c2cnc3c(NC=O)cc(-c4ccc(C(=O)N5CCOCC5)cc4)cn23)c1	none
O=C1C(c2c(O)[nH]c3ccccc23)=Nc2ccccc21	none
Cc1[nH]c2ccccc2c1C(C#N)(C#N)C1C(=O)c2ccccc2C1=O	MLL AF4-AF9 inh 65.2 | AlphaScreen intf 2.04µM
O=C(c1cccnc1)N1CC(=O)N2[C@H](CO)[C@@H](c3ccc(-c4ccc(F)cc4)cc3)[C@H]2C1	none (no result: N-glyco inh, FN deposition inh, RAD54 branch)
CC(C)(C)OC(=O)N1CCCN(C(c2ccnc3ccccc23)c2nnnn2-c2ccc3c(c2)OCCO3)CC1 (centres undefined)	MLL AF4-AF9 inh 36.2 (no result: N-glyco inh, RAD54 branch) | AlphaScreen intf inactive
O=C1c2ccccc2NC(c2cccc([N+](=O)[O-])c2)N1O (centres undefined)	MLL AF4-AF9 inh 28 | AlphaScreen intf 11µM
CCN(CC)c1ccc(N=C2C(=O)Nc3ccccc32)cc1	MLL AF4-AF9 inh 57.3 | AlphaScreen intf 12µM
